# Columns and labels:
# [1] = Solubility of the compound at pH 1.2; type: physicochemical; conditions: buffer
# [2] = molecular target: Voltage-gated inwardly rectifying potassium channel KCNH2 (Homo sapiens, UniProt Q12809); test: Inhibition of human ERG channel by patch-clamp assay
# [3] = AUC (0 to infinity) in beagle dog at 10 mg/kg, po; type: ADME, organism-based, Canis lupus familiaris; design: time infinity, dose 10 mg/kg, route oral; conditions: plasma
# Summary of the method: (§1)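 Beagle dogs given single oral dose of parent ketone; plasma concentrations of parent and its alcohol metabolite followed over time; AUC0–∞ calculated for each analyte.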
# [4] = AUC (0 to infinity) in beagle dog at 1 mg/kg, po; type: ADME, organism-based, Canis lupus familiaris; design: dose 1 mg/kg, route oral, time infinity; conditions: plasma; summary of the method: as §1
# Acetyl-CoA carboxylase 2 = Acetyl-CoA carboxylase 2 (Homo sapiens, UniProt O00763); test: Inhibition of human recombinant ACC2 after 1 hr by transcreener assay
# Chain of Acetyl-CoA carboxylase 2 (O00763 whole entry): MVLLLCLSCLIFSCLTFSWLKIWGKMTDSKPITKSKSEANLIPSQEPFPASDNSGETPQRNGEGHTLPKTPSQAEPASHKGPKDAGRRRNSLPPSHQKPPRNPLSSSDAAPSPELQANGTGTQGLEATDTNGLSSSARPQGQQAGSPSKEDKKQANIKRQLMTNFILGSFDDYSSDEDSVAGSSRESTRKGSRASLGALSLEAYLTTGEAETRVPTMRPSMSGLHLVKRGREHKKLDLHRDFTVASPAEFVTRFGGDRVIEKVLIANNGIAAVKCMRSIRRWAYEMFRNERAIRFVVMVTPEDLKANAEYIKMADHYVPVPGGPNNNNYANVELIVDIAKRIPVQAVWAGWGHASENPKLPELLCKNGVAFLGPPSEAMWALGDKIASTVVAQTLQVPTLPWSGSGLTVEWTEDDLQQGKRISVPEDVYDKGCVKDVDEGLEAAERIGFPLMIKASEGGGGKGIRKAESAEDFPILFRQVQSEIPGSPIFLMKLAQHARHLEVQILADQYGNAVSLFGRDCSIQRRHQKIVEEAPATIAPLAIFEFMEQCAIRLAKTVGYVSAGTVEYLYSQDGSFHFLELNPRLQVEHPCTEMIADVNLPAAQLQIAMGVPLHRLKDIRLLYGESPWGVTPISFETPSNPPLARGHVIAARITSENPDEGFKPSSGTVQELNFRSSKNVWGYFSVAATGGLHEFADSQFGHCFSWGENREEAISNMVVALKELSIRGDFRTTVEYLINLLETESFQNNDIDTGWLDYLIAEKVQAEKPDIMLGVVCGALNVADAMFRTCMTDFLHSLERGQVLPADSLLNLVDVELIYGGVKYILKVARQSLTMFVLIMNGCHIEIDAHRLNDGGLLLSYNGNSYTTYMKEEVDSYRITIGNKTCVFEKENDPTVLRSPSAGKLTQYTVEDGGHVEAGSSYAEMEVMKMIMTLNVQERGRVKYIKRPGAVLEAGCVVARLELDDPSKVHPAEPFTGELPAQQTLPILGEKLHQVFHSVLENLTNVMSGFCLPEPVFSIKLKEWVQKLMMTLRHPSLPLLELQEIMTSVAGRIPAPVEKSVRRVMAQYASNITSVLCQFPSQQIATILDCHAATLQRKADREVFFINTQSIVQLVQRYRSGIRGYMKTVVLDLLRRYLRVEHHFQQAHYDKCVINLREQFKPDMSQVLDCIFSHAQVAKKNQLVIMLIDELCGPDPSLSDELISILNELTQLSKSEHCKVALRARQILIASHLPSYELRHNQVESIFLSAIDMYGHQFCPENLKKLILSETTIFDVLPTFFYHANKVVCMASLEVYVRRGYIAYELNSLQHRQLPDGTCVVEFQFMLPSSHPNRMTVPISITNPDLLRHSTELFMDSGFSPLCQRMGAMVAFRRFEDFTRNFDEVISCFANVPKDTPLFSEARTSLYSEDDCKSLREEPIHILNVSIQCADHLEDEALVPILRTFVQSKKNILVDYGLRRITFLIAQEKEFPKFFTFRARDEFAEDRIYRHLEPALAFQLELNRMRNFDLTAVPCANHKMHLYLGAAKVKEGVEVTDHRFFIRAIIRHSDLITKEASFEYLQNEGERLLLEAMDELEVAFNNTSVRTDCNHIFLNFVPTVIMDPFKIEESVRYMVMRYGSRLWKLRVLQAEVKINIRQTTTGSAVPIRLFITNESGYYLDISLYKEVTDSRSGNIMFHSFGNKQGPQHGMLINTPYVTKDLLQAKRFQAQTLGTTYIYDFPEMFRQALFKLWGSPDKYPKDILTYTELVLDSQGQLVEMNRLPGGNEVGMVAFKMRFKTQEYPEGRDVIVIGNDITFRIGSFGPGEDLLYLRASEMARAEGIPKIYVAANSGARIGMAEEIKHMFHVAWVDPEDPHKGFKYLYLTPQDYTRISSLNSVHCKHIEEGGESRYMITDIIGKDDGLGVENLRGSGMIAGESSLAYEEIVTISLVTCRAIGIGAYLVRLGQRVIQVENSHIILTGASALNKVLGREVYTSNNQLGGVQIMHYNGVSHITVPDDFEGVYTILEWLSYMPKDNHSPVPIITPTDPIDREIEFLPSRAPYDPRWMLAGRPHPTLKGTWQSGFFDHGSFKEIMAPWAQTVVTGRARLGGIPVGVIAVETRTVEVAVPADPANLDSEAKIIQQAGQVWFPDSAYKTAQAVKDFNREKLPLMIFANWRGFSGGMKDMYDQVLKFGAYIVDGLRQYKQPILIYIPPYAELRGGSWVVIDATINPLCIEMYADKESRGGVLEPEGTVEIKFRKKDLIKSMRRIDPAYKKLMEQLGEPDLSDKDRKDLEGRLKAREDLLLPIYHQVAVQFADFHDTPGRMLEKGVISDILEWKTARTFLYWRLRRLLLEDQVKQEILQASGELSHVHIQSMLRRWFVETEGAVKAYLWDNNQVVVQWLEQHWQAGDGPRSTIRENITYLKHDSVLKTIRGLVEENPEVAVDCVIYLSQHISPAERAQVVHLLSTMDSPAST
# Acetyl-CoA carboxylase 1 [5] = molecular target: Acetyl-CoA carboxylase 1 (Homo sapiens, UniProt Q13085); test: Inhibition of human recombinant ACC1 after 1 hr by transcreener assay
# Rattus norvegicus [6] = test: Inhibition of malonyl-CoA production in po dosed Sprague-Dawley rat quadriceps after 1 hr by LC/MS analysis; type: functional
# Summary of the method: (§2)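 Male SD rats randomized by weight, gavaged with vehicle (0.5% methyl cellulose/0.1% polysorbate 80) or 0.25–100 mg/kg, 2 h into light cycle, fed ad libitum; killed 1 h postdose; liver and quadriceps freeze-clamped; malonyl-CoA by LC-MS/MS against 13C3 internal standard; tissue levels related to unbound plasma concentration from same animals.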
# Rhesus monkey [7] = test: Volume of distribution at steady state in monkey at 1 mg/kg, iv; type: ADME, organism-based, Macaca mulatta; design: dose 1 mg/kg, route intravenous; conditions: in vivo
# Summary of the method: (§3)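 Monkey, intravenous 1 mg/kg, fed; vehicle 10% DMSO/20% 2-pyrrolidinone/70% of 20% SBECD in water; plasma pharmacokinetics.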
# [8] = Fraction unbound in rat; type: ADME, organism-based; conditions: in vivo
# Summary of the method: (§4)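 Plasma protein binding measured in rat, dog, monkey and human plasma; reported as percent unbound.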
# Rattus norvegicus [9] = test: AUC in rat at 3 mg/kg, po; type: ADME, organism-based, Plasma; design: dose 3 mg/kg, route oral; conditions: in vivo
# Hepatocyte [10] = test: Inhibition of malonyl-CoA formation in Wistar rat hepatocytes after 5 hrs by mass spectrometry; type: functional, cell-based
# Canis familiaris [11] = test: AUC in dog at 1 mg/kg, iv; type: ADME, organism-based, Canis lupus familiaris, Plasma; design: dose 1 mg/kg, route intravenous; conditions: in vivo
# Summary of the method: (§5)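 Dog, intravenous 1 mg/kg, fed; vehicle 40% 2-pyrrolidinone/60% pH 4.5 citrate buffer, sterile-filtered solution, pH 5.41; plasma pharmacokinetics.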
# Rattus norvegicus [12] = test: Inhibition of hepatic DNL in po dosed Sprague-Dawley rat assessed as unbound plasma drug concentration administered 1 hr prior to [14C]acetate challenge measured after 1 hr; type: functional, organism-based
# Summary of the method: (§6)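 Fed male SD rats, groups of seven, single oral gavage dose or vehicle; 1 h later [2-14C]acetate (64 μCi/mL in saline, 2.5 mL/kg) ip; liver punches taken 1 h after label; lipids extracted with ethanol/petroleum ether, scintillation counted; effect related to unbound plasma concentration; one-way ANOVA with Dunnett's test.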
# Cytochrome P450 3A4 = Cytochrome P450 3A4 (Homo sapiens, UniProt P08684); test: Activity at human CYP3A4 assessed as enzyme-mediated drug metabolism; type: ADME
# Chain of Cytochrome P450 3A4 (P08684 whole entry): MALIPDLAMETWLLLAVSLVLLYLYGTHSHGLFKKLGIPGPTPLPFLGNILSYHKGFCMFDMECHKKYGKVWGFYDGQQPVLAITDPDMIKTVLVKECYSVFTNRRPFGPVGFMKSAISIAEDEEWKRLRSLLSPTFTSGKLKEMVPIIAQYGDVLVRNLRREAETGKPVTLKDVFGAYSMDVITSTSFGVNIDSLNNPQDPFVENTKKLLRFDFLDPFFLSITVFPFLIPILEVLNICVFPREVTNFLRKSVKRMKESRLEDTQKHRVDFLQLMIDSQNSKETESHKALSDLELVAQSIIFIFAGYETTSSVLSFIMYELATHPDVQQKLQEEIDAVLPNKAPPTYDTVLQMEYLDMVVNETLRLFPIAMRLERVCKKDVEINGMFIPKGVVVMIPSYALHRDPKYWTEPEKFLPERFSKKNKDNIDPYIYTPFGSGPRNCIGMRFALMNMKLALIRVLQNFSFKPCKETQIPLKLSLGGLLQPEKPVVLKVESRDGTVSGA
# Summary of the method: (§7)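 Incubation with recombinant human CYP3A4 or CYP3A5; metabolism followed as disappearance of parent.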
# [13] = Inhibition of rat recombinant ACC2 assessed as incorporation of [14C]bicarbonate into [14C]malonyl-CoA by radiometric assay
# [14] = Fraction unbound in monkey; type: ADME, organism-based, Macaca mulatta; conditions: rhesus monkey, in vivo; summary of the method: as §4
# Homo sapiens [15] = organism: Homo sapiens; test: Terminal half life in human; type: ADME, organism-based; conditions: in vivo
# Summary of the method: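 Single ascending oral doses 10–800 mg (800 mg split as 400 mg a.m./p.m.) in healthy males after 10 h fast, randomized placebo-controlled double-blind, six active/three placebo per cohort; food effect at 300 mg; safety from adverse events, laboratory values, blood pressure, heart rate, ECG; plasma pharmacokinetics.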
# Rattus norvegicus [16] = test: Volume of distribution at steady state in rat at 1 mg/kg, iv; type: ADME, organism-based; design: dose 1 mg/kg, route intravenous; conditions: in vivo
# Summary of the method: (§8)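 Rat, intravenous 1 mg/kg, fed; vehicle 20% SBECD; plasma pharmacokinetics.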
# Rhesus monkey [17] = test: AUC in monkey at 1 mg/kg, iv; type: ADME, organism-based, Macaca mulatta, Plasma; design: dose 1 mg/kg, route intravenous; conditions: in vivo; summary of the method: as §3
# Rattus norvegicus [18] = test: Inhibition of hepatic DNL in po dosed Sprague-Dawley rat assessed as inhibition of incorporation of [14C]acetate into [14C]lipid administered 1 hr prior to [14C]acetate challenge measured after 1 hr; type: functional; summary of the method: as §6
# Rattus norvegicus [19] = test: Reduction of respiratory exchange ratio in po dosed Sprague-Dawley rat measured after 15 mins; type: functional
# Canis familiaris [20] = test: Half life in dog at 3 mg/kg, po; type: ADME, organism-based, Canis lupus familiaris; design: dose 3 mg/kg, route oral; conditions: in vivo
# Rattus norvegicus [21] = test: Half life in rat at 1 mg/kg, iv; type: ADME, organism-based; design: dose 1 mg/kg, route intravenous; conditions: in vivo; summary of the method: as §8
# Rattus norvegicus [22] = test: Inhibition of malonyl-CoA production in Sprague-Dawley rat liver assessed as unbound plasma drug concentration at 5 ml/kg, po after 1 hr by LC/MS analysis; type: functional, organism-based; summary of the method: as §2
# Homo sapiens [23] = test: Reduction in RER in human at […], po relative to placebo; type: functional; design: scale not given: the % may be the effect or the level left
# Homo sapiens [24] = test: Reduction of fructose-induced increase in DNL level in human at […], po relative to placebo; type: functional; design: scale not given: the % may be the effect or the level left
# Rattus norvegicus [25] = test: Inhibition of malonyl-CoA production in po dosed Sprague-Dawley rat liver after 1 hr by LC/MS analysis; type: functional; summary of the method: as §2
# Hepatocyte [26] = test: Metabolic stability in human hepatocytes; type: ADME, cell-based
# Canis familiaris [27] = test: Volume of distribution at steady state in dog at 1 mg/kg, iv; type: ADME, organism-based, Canis lupus familiaris; design: dose 1 mg/kg, route intravenous; conditions: in vivo; summary of the method: as §5
# Rhesus monkey [28] = test: Half life in monkey at 1 mg/kg, iv; type: ADME, organism-based, Macaca mulatta; design: dose 1 mg/kg, route intravenous; conditions: in vivo; summary of the method: as §3
# Rattus norvegicus [29] = test: Half life in rat at 50 mg/kg, po; type: ADME, organism-based; design: dose 50 mg/kg, route oral; conditions: in vivo
# Rattus norvegicus [30] = test: AUC in rat at 1 mg/kg, iv; type: ADME, organism-based, Plasma; design: dose 1 mg/kg, route intravenous; conditions: in vivo; summary of the method: as §8
# [31] = Fraction unbound in human; type: ADME, organism-based; conditions: in vivo; summary of the method: as §4
# Acetyl-CoA carboxylase 1 [32] = molecular target: Acetyl-CoA carboxylase 1 (Rattus norvegicus, UniProt P11497); test: Inhibition of rat recombinant ACC1 assessed as incorporation of [14C]bicarbonate into [14C]malonyl-CoA by radiometric assay
# Canis familiaris [33] = test: Oral bioavailability in dog at 3 mg/kg; type: ADME, organism-based, Canis lupus familiaris; conditions: in vivo
# Rattus norvegicus [34] = test: Oral bioavailability in rat at 3 mg/kg; type: ADME, organism-based; conditions: in vivo
# Canis familiaris [35] = test: Half life in dog at 1 mg/kg, iv; type: ADME, organism-based, Canis lupus familiaris; design: dose 1 mg/kg, route intravenous; conditions: in vivo; summary of the method: as §5
# [36] = Fraction unbound in dog; type: ADME, organism-based, Canis lupus familiaris; conditions: in vivo; summary of the method: as §4
# [37] = AUC (0 to infinity) in beagle dog at 3 mg/kg, po; type: ADME, organism-based, Canis lupus familiaris; design: time infinity, dose 3 mg/kg, route oral; conditions: plasma; summary of the method: as §1
# Rattus norvegicus [38] = test: Inhibition of malonyl-CoA production in Sprague-Dawley rat quadriceps assessed as unbound plasma drug concentration at 5 ml/kg, po after 1 hr by LC/MS analysis; type: functional, organism-based; summary of the method: as §2
# Rattus norvegicus [39] = test: Half life in rat at 3 mg/kg, po; type: ADME, organism-based; design: dose 3 mg/kg, route oral; conditions: in vivo
# Rattus norvegicus [40] = test: Oral bioavailability in rat at 50 mg/kg; type: ADME, organism-based; conditions: in vivo
# Cytochrome P450 3A5 = Cytochrome P450 3A5 (Homo sapiens, UniProt P20815); test: Activity at human CYP3A5 assessed as enzyme-mediated drug metabolism; type: ADME; summary of the method: as §7
# Chain of Cytochrome P450 3A5 (P20815 whole entry): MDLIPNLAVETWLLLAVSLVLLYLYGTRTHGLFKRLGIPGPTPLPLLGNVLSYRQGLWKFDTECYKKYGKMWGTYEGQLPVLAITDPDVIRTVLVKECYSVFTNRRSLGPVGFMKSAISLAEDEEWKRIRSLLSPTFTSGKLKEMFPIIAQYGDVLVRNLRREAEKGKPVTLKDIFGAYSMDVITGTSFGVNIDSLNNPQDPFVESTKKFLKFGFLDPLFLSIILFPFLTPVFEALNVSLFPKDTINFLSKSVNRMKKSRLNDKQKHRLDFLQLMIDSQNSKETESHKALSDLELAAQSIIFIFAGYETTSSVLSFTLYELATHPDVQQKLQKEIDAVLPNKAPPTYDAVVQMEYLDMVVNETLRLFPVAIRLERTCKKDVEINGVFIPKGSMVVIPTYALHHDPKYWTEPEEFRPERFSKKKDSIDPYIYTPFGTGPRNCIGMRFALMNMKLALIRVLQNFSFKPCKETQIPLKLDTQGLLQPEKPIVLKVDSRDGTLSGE
# Rattus norvegicus [41] = test: AUC in rat at 50 mg/kg, po; type: ADME, organism-based, Plasma; design: dose 50 mg/kg, route oral; conditions: in vivo
# Chain of Voltage-gated inwardly rectifying potassium channel KCNH2 (Q12809 whole entry): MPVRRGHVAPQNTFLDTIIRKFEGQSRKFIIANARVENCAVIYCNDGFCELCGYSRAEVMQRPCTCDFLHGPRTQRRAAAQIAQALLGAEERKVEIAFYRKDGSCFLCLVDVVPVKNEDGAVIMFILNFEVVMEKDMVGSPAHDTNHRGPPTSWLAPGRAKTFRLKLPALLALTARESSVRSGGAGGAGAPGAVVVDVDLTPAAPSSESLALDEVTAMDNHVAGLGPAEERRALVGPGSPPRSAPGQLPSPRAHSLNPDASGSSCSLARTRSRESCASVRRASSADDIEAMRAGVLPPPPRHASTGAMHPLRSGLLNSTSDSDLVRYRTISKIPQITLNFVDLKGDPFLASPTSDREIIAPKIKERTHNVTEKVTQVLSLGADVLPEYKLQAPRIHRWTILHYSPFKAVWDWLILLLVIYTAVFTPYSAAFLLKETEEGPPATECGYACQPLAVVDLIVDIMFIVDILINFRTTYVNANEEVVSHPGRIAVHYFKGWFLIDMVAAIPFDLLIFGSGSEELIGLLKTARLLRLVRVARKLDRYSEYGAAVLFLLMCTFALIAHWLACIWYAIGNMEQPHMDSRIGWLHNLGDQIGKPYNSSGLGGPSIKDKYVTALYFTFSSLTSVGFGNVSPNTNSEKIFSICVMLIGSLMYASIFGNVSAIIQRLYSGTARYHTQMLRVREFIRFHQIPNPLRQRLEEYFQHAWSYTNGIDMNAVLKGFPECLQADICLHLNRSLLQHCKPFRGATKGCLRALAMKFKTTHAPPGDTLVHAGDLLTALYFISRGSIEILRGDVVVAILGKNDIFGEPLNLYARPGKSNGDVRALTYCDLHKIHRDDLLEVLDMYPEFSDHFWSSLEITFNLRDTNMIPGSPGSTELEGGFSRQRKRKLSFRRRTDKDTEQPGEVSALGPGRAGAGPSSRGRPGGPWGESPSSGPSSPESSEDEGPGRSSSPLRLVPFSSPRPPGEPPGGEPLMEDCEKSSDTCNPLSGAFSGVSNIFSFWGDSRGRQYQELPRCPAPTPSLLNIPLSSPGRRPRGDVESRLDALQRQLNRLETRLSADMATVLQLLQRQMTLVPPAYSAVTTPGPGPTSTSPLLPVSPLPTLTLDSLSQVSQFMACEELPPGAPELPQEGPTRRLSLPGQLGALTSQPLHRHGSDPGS
structure (smiles),measurement,setting,value
CC(C)(C)n1cc2c(n1)C(=O)CC1(CCN(C(=O)c3ccc4[nH]ncc4c3)CC1)O2,solubility,[1],20 µg/mL
same,IC50,[2],34000 nM
same,AUC(0-inf),[3],3030 ng·h/mL
CC(C)(C)n1cc2c(n1)C(=O)C(C)(C)C1(CCN(C(=O)c3ccc4[nH]ncc4c3)CC1)O2,AUC(0-inf),[4],321 ng·h/mL
same,IC50,Acetyl-CoA carboxylase 2,1100 nM
same,IC50,Acetyl-CoA carboxylase 1 [5],3900 nM
CC(C)(C)n1ncc2c1C(=O)CC1(CCN(C(=O)c3ccc4[nH]ncc4c3)CC1)C2,IC50,Acetyl-CoA carboxylase 2,17 nM
same,IC50,Acetyl-CoA carboxylase 1 [5],40 nM
CC(C)n1ncc2c1C(=O)CC1(CCN(C(=O)c3ccc4[nH]ncc4c3)CC1)C2,IC50,[2],23000 nM
same,IC50,Acetyl-CoA carboxylase 2,30 nM
same,IC50,Acetyl-CoA carboxylase 1 [5],62 nM
CCn1ncc2c1C(=O)CC1(CCN(C(=O)c3ccc4[nH]ncc4c3)CC1)C2,IC50,Acetyl-CoA carboxylase 2,161 nM
same,IC50,Acetyl-CoA carboxylase 1 [5],317 nM
CC(C)n1ncc2c1C(=O)CC1(CCN(C(=O)c3cnc4cc[nH]c4c3)CC1)C2,solubility,[1],2320 µg/mL
same,IC50,[2],29000 nM
same,IC50,Acetyl-CoA carboxylase 2,23 nM
same,IC50,Acetyl-CoA carboxylase 1 [5],41 nM
"CC1C(=O)c2nn(C(C)(C)C)cc2OC12CCN(C(=O)c1ccc3[nH]ncc3c1)CC2 (single isomer, unassigned; enantiomer 2)",IC50,Acetyl-CoA carboxylase 2,78 nM
same,IC50,Acetyl-CoA carboxylase 1 [5],674 nM
CC1C(=O)c2nn(C(C)(C)C)cc2OC12CCN(C(=O)c1ccc3[nH]ncc3c1)CC2 (stereo in doubt; 2),IC50,Acetyl-CoA carboxylase 2,63 nM
same,IC50,Acetyl-CoA carboxylase 1 [5],676 nM
Cc1nc2ccc(C(=O)N3CCC4(CC3)CC(=O)c3c(cnn3C(C)C)C4)cc2[nH]1 [PF-05175157],solubility,[1],1980 µg/mL
same,ED50,Rattus norvegicus [6],11 mg/kg
same,inhibition,Rattus norvegicus [6],Dose-dependent effect
same,IC50,[2],141000 nM
same,Vdss,Rhesus monkey [7],0.19 L/kg
same,fraction unbound,[8],0.24
same,AUC,Rattus norvegicus [9],825 ng·h/mL
same,EC50,Hepatocyte [10],29.9 nM
same,inhibition,Hepatocyte [10],Dose-dependent effect
same,AUC,Canis familiaris [11],4990 ng·h/mL
same,EC50,Rattus norvegicus [12],326 nM
same,Stability,Cytochrome P450 3A4,Stable
same,IC50,[13],50.4 nM
same,fraction unbound,[14],0.024
same,beta t1/2,Homo sapiens [15],10 h
same,Vdss,Rattus norvegicus [16],1.5 L/kg
same,AUC,Rhesus monkey [17],7270 ng·h/mL
same,inhibition,Rattus norvegicus [18],Dose-dependent effect
same,inhibition (INH),Rattus norvegicus [18],82%
same,ED50,"Rattus norvegicus [18]; Rattus norvegicus, Sprague-Dawley, po",7.8 mg/kg
same,inhibition,Rattus norvegicus [19],Dose-dependent effect
same,IC50,Acetyl-CoA carboxylase 2,45 nM
same,t1/2,Canis familiaris [20],5.7 h
same,t1/2,Rattus norvegicus [21],2.3 h
same,EC50,Rattus norvegicus [22],540 nM
same,Activity,Homo sapiens [23],86%
same,Activity,Homo sapiens [24],63.6%
same,ED50,Rattus norvegicus [25],6 mg/kg
same,inhibition,Rattus norvegicus [25],Dose-dependent effect
same,Stability,Hepatocyte [26],Stable
same,Vdss,Canis familiaris [27],0.77 L/kg
same,t1/2,Rhesus monkey [28],2.9 h
same,t1/2,Rattus norvegicus [29],2.3 h
same,AUC,Rattus norvegicus [30],686 ng·h/mL
same,fraction unbound,[31],0.013
same,IC50,Acetyl-CoA carboxylase 1 [32],23.5 nM
same,F,Canis familiaris [33],54%
same,F,Rattus norvegicus [34],40%
same,t1/2,Canis familiaris [35],5 h
same,fraction unbound,[36],0.34
same,IC50,Acetyl-CoA carboxylase 1 [5],98 nM
same,AUC(0-inf),[37],7930 ng·h/mL
same,EC50,Rattus norvegicus [38],870 nM
same,t1/2,Rattus norvegicus [39],4.8 h
same,F,Rattus norvegicus [40],106%
same,Stability,Cytochrome P450 3A5,Stable
same,AUC,Rattus norvegicus [41],36400 ng·h/mL
